Test results taken from ChEMBL document CHEMBL1955770, “Inhibition of S/G2 phase CDK4 reduces mitotic fidelity” (J Biol Chem, 2006).
The source made the active and inactive calls. The calls are words filed in the database; no cut-off is given here.

Experiments:
HeLa [1] = assay: Cell cycle arrest in human HeLa cells assessed as accumulation at G1 phase at 2 uM treated 4 hr and measured 12 hr post double thymidine-synchrony release using propidium iodide staining by FACS analysis (reference value: 81 %); type: functional
[2] = Cell cycle arrest in human SK-MEL-13 cells assessed as accumulation at G2/M phase at 2 uM treated 1 hr and measured 10 hr post double hydroxyurea-synchrony release using propidium iodide staining by FACS analysis (reference value: 70 %); type: functional, cell-based
Procedure, shortened: (§1)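 SK-Mel-13 cells synchronized with 2 mM hydroxyurea, then treated with 2 μM CDK4 inhibitor or left untreated 1 h after release. Harvested at indicated times post-release, ethanol-fixed, propidium iodide/RNase stained, and DNA content read by FACS. Proportions of G1, S and G2/M cells derived with ModFit.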

[3] = molecular target: Proto-oncogene tyrosine-protein kinase Src (Homo sapiens, UniProt P12931); assay: Inhibition of Src using fluorescent substrate by IMAP assay
Chain of Proto-oncogene tyrosine-protein kinase Src (P12931 2-536 limits assumed): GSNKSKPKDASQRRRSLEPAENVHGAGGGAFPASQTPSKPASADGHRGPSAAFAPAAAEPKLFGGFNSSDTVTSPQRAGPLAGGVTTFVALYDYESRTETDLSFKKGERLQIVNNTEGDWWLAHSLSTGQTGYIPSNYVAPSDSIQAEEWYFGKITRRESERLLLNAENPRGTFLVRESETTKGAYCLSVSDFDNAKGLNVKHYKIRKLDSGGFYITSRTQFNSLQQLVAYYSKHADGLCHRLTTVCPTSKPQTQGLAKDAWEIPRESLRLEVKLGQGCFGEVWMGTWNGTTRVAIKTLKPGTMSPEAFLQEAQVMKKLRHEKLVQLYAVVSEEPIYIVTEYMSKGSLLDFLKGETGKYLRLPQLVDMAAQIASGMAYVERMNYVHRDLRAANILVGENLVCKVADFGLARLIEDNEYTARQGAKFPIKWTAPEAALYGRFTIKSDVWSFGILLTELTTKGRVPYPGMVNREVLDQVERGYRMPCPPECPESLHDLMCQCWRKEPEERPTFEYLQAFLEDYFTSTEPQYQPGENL
Procedure, shortened: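 Run in-house using IMAP: phosphorylated fluorescent peptide substrate binds preferentially to immobilized metal beads, which quantifies kinase activity. ATP at 3× the Km of each enzyme.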

HeLa [4] = assay: Cell cycle arrest in human HeLa cells assessed as accumulation at S phase at 2 uM treated 6 hr and measured 8 hr post double thymidine-synchrony release using propidium iodide staining by FACS analysis (reference value: 8 %); type: functional
Procedure, shortened: (§2)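 Cells harvested at set times post-release, fixed in 70% ethanol, stained with 5 μg/ml propidium iodide plus 0.5 mg/ml RNase A, and analysed by flow cytometry. Cell-cycle phase fractions calculated by ModFit.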

HeLa [5] = assay: Cell cycle arrest in human HeLa cells transfected with cyclin D3 siRNA assessed as delay in progression into mitosis at 2 uM measured after 8 to 20 hr post hydroxyurea-synchrony release by time-lapse microscopy; type: functional, cell-based
Procedure, shortened: (§3)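 HeLa cells transfected with 20 nM cyclin D3 siRNA number 1 or scrambled siRNA, then synchronized by overnight 2 mM hydroxyurea block and released. Treated with CDK4 inhibitor, siRNA, or both; entry into mitosis followed by time-lapse microscopy.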

HCT-116 [6] = assay: Antiproliferative activity against human HCT116 cells assessed as inhibition of S phase after 48 hrs by MTT assay; type: functional, cell-based; conditions: HCT-116, 48 h
Procedure, shortened: (§4)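 Cells grown in DMEM with 3 mM HEPES and 10% Serum Supreme at 37 °C, 5% CO2. Proliferation read by MTT assay 48 h after drug addition; IC50 given as mean of two separate determinations, each in duplicate.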

HeLa [7] = assay: Cell cycle arrest at G2 phase in human HeLa cells assessed as decrease in Cyclin A-CDK2 level at 2 uM treated at early S phase measured after 6-14 hr post thymidine-synchrony release by immunoblot method relative to untreated control; type: functional, cell-based
HCT-116 [8] = assay: Cell cycle arrest in Rb-competent human HCT116 cells assessed as […] at IC50 after 24 hrs using BrdUrd staining by FACS analysis (Rvb =38 %); type: functional
HCT-116 [9] = assay: Cell cycle arrest in Rb-competent human HCT116 cells assessed as […] at IC90 after 24 hrs using BrdUrd staining by FACS analysis (Rvb =38 %); type: functional
A2058 [10] = assay: Cell cycle arrest in human A2058 cells assessed as time taken to reach peak mitosis at 2 uM treated 1 hr and post double hydroxyurea-synchrony release using propidium iodide staining by FACS analysis; type: functional
A2058 [11] = assay: Cell cycle arrest in human A2058 cells assessed as accumulation at G2/M phase at 2 uM treated 1 hr and measured 8 hr post double hydroxyurea-synchrony release using propidium iodide staining by FACS analysis (reference value: 48 %); type: functional
HeLa [12] = assay: Cell cycle arrest in synchronized human HeLa cells assessed as re-joining to form single binuclear cells at 2 uM by time-lapse microscopy; type: functional, cell-based
HeLa [13] = assay: Induction of abberent mitosis in human HeLa cells expressing GFP-H2B assessed as lagging chromosomes at astral side of spindle microtubules at 2 uM treated 1 hr and measured 12 hr post-thymidine release by time-lapse microscopy; type: functional, cell-based
[14] = Cell cycle arrest in human SK-MEL-13 cells assessed as accumulation at S phase at 2 uM treated 1 hr and measured 8 hr post double hydroxyurea-synchrony release using propidium iodide staining by FACS analysis (reference value: 74 %); type: functional, cell-based; procedure, shortened: as §1
HeLa [15] = assay: Cell cycle arrest in synchronized human HeLa cells assessed as inhibition of cytokinesis at 2 uM by time-lapse microscopy; type: functional
[16] = Cell cycle arrest in human SK-MEL-13 cells assessed as accumulation at G2/M phase at 2 uM treated 1 hr and measured 8 hr post double hydroxyurea-synchrony release using propidium iodide staining by FACS analysis (reference value: 16 %); type: functional, cell-based; procedure, shortened: as §1
MDA-MB-453 = assay: Toxicity in human MDA-MB-453 cells at 8 uM by MTT assay; type: cell-based; conditions: mda-mb-453, 8 µM
[17] = molecular target: Cyclin-dependent kinase 4 (Homo sapiens) (UniProt P11802); assay: Inhibition of CDK4-mediated Rb phosphorylation at ser 795 in human HCT116 cells at 3 times IC90 after 24 hrs by immunoblot analysis; type: cell-based; conditions: HCT-116
Chain of Cyclin-dependent kinase 4 (Homo sapiens) (P11802 whole entry): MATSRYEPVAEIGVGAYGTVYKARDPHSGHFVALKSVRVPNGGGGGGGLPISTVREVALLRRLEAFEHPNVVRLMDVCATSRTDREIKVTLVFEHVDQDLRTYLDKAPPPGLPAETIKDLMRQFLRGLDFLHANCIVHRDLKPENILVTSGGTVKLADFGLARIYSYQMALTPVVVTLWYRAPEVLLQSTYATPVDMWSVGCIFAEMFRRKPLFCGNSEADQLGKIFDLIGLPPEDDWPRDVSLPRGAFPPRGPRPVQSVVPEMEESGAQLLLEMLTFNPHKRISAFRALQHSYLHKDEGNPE
Procedure, shortened: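 Asynchronous HCT-116 cells (DMEM, 3 mM HEPES, 10% serum, 37 °C, 5% CO₂) were given increasing inhibitor doses for 4 or 24 h. Lysis in NETN with phosphatase and protease inhibitors, then SDS-PAGE, nitrocellulose transfer and immunoblot for phospho-Rb (Ser-795) with HRP secondary and chemiluminescence.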

HeLa [18] = assay: Cell cycle arrest at G2 phase in human HeLa cells at 2 uM treated at early S phase measured after 6-14 hr post thymidine-synchrony release by immunoblot method relative to untreated control
[19] = Cell cycle arrest in human SK-MEL-13 cells assessed as time taken to reach peak mitosis at 2 uM treated 1 hr and post double hydroxyurea-synchrony release using propidium iodide staining by FACS analysis; type: functional, cell-based; procedure, shortened: as §1
COLO 205 = assay: Antiproliferative activity against human COLO205 cells assessed as inhibition of S phase after 48 hrs by MTT assay; type: functional, cell-based; conditions: COLO 205, 48 h; procedure, shortened: as §4
HeLa [20] = assay: Induction of abberent mitosis in human HeLa cells assessed as lagging chromosomes at astral side of spindle microtubules at 2 uM treated 1 hr and measured 12 hr post thymidine-synchrony release by fluorescence microscopy; type: functional, cell-based
HeLa [21] = assay: Cell cycle arrest in human HeLa cells transfected with cyclin D3 siRNA at 2 uM measured after 8 to 20 hr post hydroxyurea-synchrony release by time-lapse microscopy; type: functional, cell-based; procedure, shortened: as §3
HeLa [22] = assay: Cell cycle arrest in Rb-deficient human HeLa cells assessed as accumulation at G2/M phase at 2 uM after 24 hrs by FACS analysis; type: functional
Procedure, shortened: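 Ethanol-fixed cells stained with propidium iodide/RNase A, DNA content read by FACS, phase and sub-diploid fractions calculated with ModFit.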

HeLa [23] = assay: Induction of abberent mitosis in human HeLa cells expressing GFP-H2B assessed as micronuclei formation during interphase at 2 uM treated 1 hr and measured 24 hr post thymidine-synchrony release by time-lapse microscopy (reference value: 10%); type: functional
HeLa [24] = assay: Cell cycle arrest in human HeLa cells assessed as accumulation at S phase at 2 uM treated 2 hr and measured 10 hr post double thymidine-synchrony release using propidium iodide staining by FACS analysis (reference value: 1 %); type: functional; procedure, shortened: as §2

IC50 [3]	IC50 (HCT-116 [6])	inhibition [17]	SMILES	Activity (HeLa [1])	Activity [2]	Activity (HeLa [4])	Activity (HeLa [5])	Activity (HeLa [7])	Activity (HCT-116 [8])	Activity (HCT-116 [9])	Time (A2058 [10])	Activity (A2058 [11])	Activity (HeLa [12])	Activity (HeLa [13])	Activity [14]	inhibition at 2 µM (HeLa [15])	Activity [16]	Activity (MDA-MB-453)	Activity (HeLa [18])	TIME [19]	also measured
3.48 µM	1.1 µM	Active	COc1cccc(C(=O)c2sc(Nc3ccc(N4CCN(C(C)C)CC4)cc3)nc2N)c1	36%	75%	5%	Active	Active	20%	11%	10 h	69%	Active	Active	18%	20%	70%	Toxic	Active	10 h	IC50 (COLO 205): 0.56 µM; Activity (HeLa [20]): Active; Activity (HeLa [21]): Active; Activity (HeLa [22]): 14%; Activity (HeLa [23]): 30%; Activity (HeLa [24]): 6%
3.21 µM	3.85 µM	Active	CN1CCN(c2ccc(Nc3nc(N)c(C(=O)c4ccc5c(c4)OCCO5)s3)cc2)CC1	36%	75%	5%	Active	Active	20%	11%	10 h	69%	Active	Active	18%	20%	70%	Toxic	Active	10 h	IC50 (COLO 205): 2.04 µM; Activity (HeLa [20]): Active; Activity (HeLa [21]): Active; Activity (HeLa [22]): 14%; Activity (HeLa [23]): 30%; Activity (HeLa [24]): 6%
